# The source made the active and inactive calls. No cut-off for these calls is given here.
# Assays:
# [1] = Inhibition of His-tagged human recombinant 2N4R tau protein aggregation assessed as inhibition octadecyl sulphate-induced fibrillation by filter trap assay
# [2] = species on record: Homo sapiens; assay: Inhibition of human tau aggregation in human tau P301L mutant expressing JNPL3 transgenic mouse brain slices at 0.1 nM to 1 uM after 7 days; format: tissue-based
# In short: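 Slices from postnatal day 10 JNPL3 mice were cultured 14 days, then exposed 7 days to compound (0.1 nM–1 μM). The contralateral hemisphere received DMSO (0.008%) as control. RIPA extracts were equalized for total protein, incubated in 1% sarkosyl for 30 min at room temperature, and spun 100,000g for 1 h at 20°C. The insoluble pellet was boiled in SDS buffer, immunoblotted with CP27 and quantified by densitometry (n = 3) relative to vehicle.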
# [3] = tested on: Brain; assay: Induction of apoptosis in human tau P301L mutant expressing JNPL3 transgenic mouse brain slice assessed as cleaved PARP1 after 7 days by densitometry; format: tissue-based; details: 168 h
# In short: (§1)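 Cortex and hippocampus slices (400 μm) cut from postnatal day 10 JNPL3 mouse brain, cultured 14 days on membrane inserts in 25% serum medium, then dosed for 7 days. The contralateral hemisphere received DMSO vehicle (0.008% final) as within-animal control. Slices were sonicated in cold RIPA with protease/phosphatase inhibitors and spun 20,000g for 20 min at 4°C. Supernatant α-tubulin and cleaved PARP1 were immunoblotted and quantified by densitometry (n = 3), normalized to vehicle.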
# [4] = tested on: Brain; assay: Induction of apoptosis in human tau P301L mutant expressing JNPL3 transgenic mouse brain slice assessed as change in alpha-tubulin level at 1 nM after 7 days by densitometry; format: tissue-based; details: 168 h, 0.001 µM; in short: as §1
# [5] = species on record: Homo sapiens; assay: Inhibition of human tau aggregation in human tau P301L mutant expressing JNPL3 transgenic mouse brain slices at 100 nM
# [6] = species on record: Homo sapiens; assay: Induction of human tau aggregation in human tau P301L mutant expressing JNPL3 transgenic mouse brain slices at >=300 nM
# [7] = species on record: Homo sapiens; assay: Inhibition of His-tagged human recombinan2N4R tau protein aggregation assessed as inhibition octadecyl sulphate-induced fibrillation at 10 uM by filter trap assay
# [8] = species on record: Homo sapiens; assay: Inhibition of His-tagged human recombinan2N4R tau protein aggregation assessed as inhibition octadecyl sulphate-induced fibrillation up to 10 uM by filter trap assay
SMILES,IC50 [1],other results
CCN1/C(=C/C=C/C=C/c2sc3ccccc3[n+]2CC)Sc2ccccc21 [DITHIAZANINE IODIDE],2150 nM,–
CCC(/C=C1\Sc2ccc(OC)cc2N1CCO)=C\c1sc2ccc(OC)cc2[n+]1CCO,290 nM,–
CCN1/C(=C/C(C)=C/c2sc3ccccc3[n+]2CC)Sc2ccccc21.[I-],280 nM,Activity [2]: Active; Activity [3]: Non-toxic; Activity [4]: Non-toxic; Activity [5]: inactive; Activity [6]: Active
CC(/C=C1\Sc2ccccc2N1CCCS(=O)(=O)[O-])=C\c1sc2ccccc2[n+]1CCCS(=O)(=O)[O-].CC[n+]1ccccc1,> 10000 nM,–
CCN1/C(=C/c2sc3ccccc3[n+]2CC)Sc2ccccc21,10000 nM,–
CCN1/C(=C/C=C/C=C/C=C/c2sc3ccccc3[n+]2CC)Sc2ccccc21,5000 nM,–
CCN1/C(=C/C=C/c2oc3ccccc3[n+]2CC)Oc2ccccc21,> 10000 nM,Activity [7]: inactive
CCN1/C(=C/C=C/c2sc3ccccc3[n+]2CC)Sc2ccccc21,960 nM,–
CCCN1/C(=C/C=C/C2=[N+](CCC)c3ccccc3C2(C)C)C(C)(C)c2ccccc21,2570 nM,–
CCN1/C(=C/C(C)=C/c2sc3c4ccccc4ccc3[n+]2CC)Sc2c1ccc1ccccc21,3290 nM,–
CCCCCCN1/C(=C/C=C/c2sc3ccccc3[n+]2CCCCCC)Sc2ccccc21,> 10000 nM,Activity [8]: inactive
